Several values for one entry are separate records, joined by “and”; a condition that tells them apart may be missing. Identical values can stand only once.
Tests used:
[1] = tested on: Fibroblast; assay: Multiplex assay against human fibroblast; assay type: toxicity, cell-based; conditions: number of replicates 2
How it was run: (§1)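 Cells stained live at seeding with Hoechst33342, BioTracker Green Microtubule Cytoskeleton Dye, MitoTracker Red and Annexin V Alexa Fluor 680 were imaged on a CQ1 microscope at 37°C and 5% CO2 after compound addition. Their classification by CellPathfinder machine-learning gating ran from Hoechst high-intensity objects versus normal cells, to healthy, pyknosed or fragmented nuclei among normal cells, to mitotic or apoptotic among pyknosed cells. Tubulin, mitochondrial-mass and membrane-permeability phenotypes are per cents of healthy-nucleus cells.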

[2] = tested on: HEK-293T; assay: Multiplex assay against HEK293T; assay type: toxicity, cell-based; conditions: human, number of replicates 2; how it was run: as §1
[3] = 24 h, 10 µM, compound concentration 10 uM
[4] = 48 h, 1 µM, compound concentration 1 uM
[5] = 48 h, 10 µM, compound concentration 10 uM
[6] = 12 h, 1 µM, compound concentration 1 uM
[7] = 12 h, 10 µM, compound concentration 10 uM
[8] = 24 h, 1 µM, compound concentration 1 uM

Structure (SMILES): CN[C@@H]1CC[C@@H](c2ccc(Cl)c(Cl)c2)c2ccccc21.Cl
- Population Hoechst High Intensity Objects (%) [1, 3]: 0%
- Population Membrane Permeable-Phenotype (%) [1, 3]: 7% and 5%
- Population Mitochondria Different-Phenotype (%) [1, 3]: 29% and 49%
- Population Mitotic Cells (%) [1, 3]: 46% and 34%
- Population Normal (%) [1, 3]: 100% and 99%
- Population Pyknosed Nuclei (%) [1, 3]: 30% and 32%
- Population Tubulin-Different-Phenotype (%) [1, 3]: 89% and 88%
- Total Cell Count [1, 3]: 212 and 201
- Population Apoptotic (%) [1, 4]: 78% and 55%
- Population Fragmented Nuclei (%) [1, 4]: 21% and 22%
- Population Healthy Nuclei (%) [1, 4]: 60% and 64%
- Population Hoechst High Intensity Objects (%) [1, 4]: 0%
- Population Membrane Permeable-Phenotype (%) [1, 4]: 2% and 3%
- Population Mitochondria Different-Phenotype (%) [1, 4]: 0%
- Population Mitotic Cells (%) [1, 4]: 21% and 44%
- Population Normal (%) [1, 4]: 99%
- Population Pyknosed Nuclei (%) [1, 4]: 17% and 12%
- Population Apoptotic (%) [1, 5]: 75% and 88%
- Population Fragmented Nuclei (%) [1, 5]: 12% and 14%
- Population Healthy Nuclei (%) [1, 5]: 66% and 51%
- Population Hoechst High Intensity Objects (%) [1, 5]: 1% and 0%
- Population Membrane Permeable-Phenotype (%) [1, 5]: 11% and 1%
- Population Mitochondria Different-Phenotype (%) [1, 5]: 40% and 47%
- Population Mitotic Cells (%) [1, 5]: 24% and 11%
- Population Normal (%) [1, 5]: 98% and 100%
- Population Pyknosed Nuclei (%) [1, 5]: 21% and 34%
- Population Tubulin-Different-Phenotype (%) [1, 5]: 84% and 69%
- Total Cell Count [1, 5]: 196
- Population Apoptotic (%) [2, 6]: 46% and 42%
- Population Fragmented Nuclei (%) [2, 6]: 2% and 3%
- Population Healthy Nuclei (%) [2, 6]: 84%
- Population Hoechst High Intensity Objects (%) [2, 6]: 8% and 7%
- Population Membrane Permeable-Phenotype (%) [2, 6]: 3%
- Population Mitochondria Different-Phenotype (%) [2, 6]: 21% and 16%
- Population Mitotic Cells (%) [2, 6]: 53% and 57%
- Population Normal (%) [2, 6]: 91% and 92%
- Population Pyknosed Nuclei (%) [2, 6]: 12% and 11%
- Population Tubulin-Different-Phenotype (%) [2, 6]: 68% and 66%
- Population Apoptotic (%) [2, 7]: 57% and 46%
- Population Fragmented Nuclei (%) [2, 7]: 3% and 1%
- Population Healthy Nuclei (%) [2, 7]: 81% and 80%
- Population Hoechst High Intensity Objects (%) [2, 7]: 6%
- Population Membrane Permeable-Phenotype (%) [2, 7]: 1% and 3%
- Population Mitochondria Different-Phenotype (%) [2, 7]: 48% and 54%
- Population Mitotic Cells (%) [2, 7]: 42% and 53%
- Population Normal (%) [2, 7]: 93%
- Population Pyknosed Nuclei (%) [2, 7]: 15% and 17%
- Population Tubulin-Different-Phenotype (%) [2, 7]: 96%
- Population Apoptotic (%) [2, 8]: 41% and 38%
- Population Fragmented Nuclei (%) [2, 8]: 3% and 4%
- Population Healthy Nuclei (%) [2, 8]: 88%
- Population Hoechst High Intensity Objects (%) [2, 8]: 8%
- Population Membrane Permeable-Phenotype (%) [2, 8]: 3% and 2%
- Population Mitochondria Different-Phenotype (%) [2, 8]: 10%
- Population Mitotic Cells (%) [2, 8]: 58% and 61%
- Population Normal (%) [2, 8]: 91%
- Population Pyknosed Nuclei (%) [2, 8]: 8% and 7%
- Population Tubulin-Different-Phenotype (%) [2, 8]: 42% and 45%
- Population Apoptotic (%) [2, 3]: 66% and 59%
- Population Fragmented Nuclei (%) [2, 3]: 4% and 2%
- Population Healthy Nuclei (%) [2, 3]: 78% and 81%
- Population Hoechst High Intensity Objects (%) [2, 3]: 7% and 11%
- Population Membrane Permeable-Phenotype (%) [2, 3]: 2%
- Population Mitochondria Different-Phenotype (%) [2, 3]: 63% and 59%
- Population Mitotic Cells (%) [2, 3]: 33% and 40%
- Population Normal (%) [2, 3]: 92% and 88%
- Population Pyknosed Nuclei (%) [2, 3]: 16% and 15%
- Population Tubulin-Different-Phenotype (%) [2, 3]: 94%
- Population Apoptotic (%) [2, 4]: 14% and 15%
- Population Fragmented Nuclei (%) [2, 4]: 11% and 10%
- Population Healthy Nuclei (%) [2, 4]: 84% and 86%
- Population Hoechst High Intensity Objects (%) [2, 4]: 10% and 9%
- Population Membrane Permeable-Phenotype (%) [2, 4]: 4%
- Population Mitochondria Different-Phenotype (%) [2, 4]: 1%
- Population Mitotic Cells (%) [2, 4]: 85% and 84%
- Population Normal (%) [2, 4]: 89% and 90%
- Population Pyknosed Nuclei (%) [2, 4]: 3%
- Population Tubulin-Different-Phenotype (%) [2, 4]: 18% and 23%
- Population Apoptotic (%) [2, 5]: 58% and 75%
- Population Fragmented Nuclei (%) [2, 5]: 5%
- Population Healthy Nuclei (%) [2, 5]: 84% and 83%
- Population Hoechst High Intensity Objects (%) [2, 5]: 8% and 13%
- Population Membrane Permeable-Phenotype (%) [2, 5]: 2% and 3%
- Population Mitochondria Different-Phenotype (%) [2, 5]: 29% and 34%
- Population Mitotic Cells (%) [2, 5]: 41% and 24%
- Population Normal (%) [2, 5]: 91% and 86%
- Population Pyknosed Nuclei (%) [2, 5]: 9% and 11%
- Population Tubulin-Different-Phenotype (%) [2, 5]: 76% and 87%

— ChEMBL document CHEMBL5303300, “EUbOPEN Chemogenomics Library - Multiplex” (2023)
